ChEMBL document CHEMBL2086283, “Novel 4-aminoquinoline-pyrimidine based hybrids with improved in vitro and in vivo antimalarial activity” (ACS Med Chem Lett, 2012)
pIC50: −log10 of the molar value. Activity calls are given as the source filed them. The rule behind the calls is not given here.

How the values were obtained:
Plasmodium falciparum [1] = assay: Antiplasmodial activity against chloroquine-sensitive Plasmodium falciparum D6 infected in red blood cells after 72 hrs by parasitic LDH assay; format: functional, organism-based; conditions: D6, 72 h
Plasmodium falciparum [2] = assay: Antiplasmodial activity against chloroquine-resistant Plasmodium falciparum W2 infected in red blood cells after 72 hrs by parasitic LDH assay; format: functional, organism-based; conditions: W2, 72 h
Plasmodium falciparum [3] = assay: Ratio of chloroquine IC50 to compound IC50 for chloroquine-sensitive Plasmodium falciparum D6; format: functional
Plasmodium falciparum [4] = assay: Ratio of chloroquine IC50 to compound IC50 for chloroquine-resistant Plasmodium falciparum W2; format: functional
[5] = Cytotoxicity against pig LLC-PK11 cells after 48 hrs by neutral red assay; format: cell-based; conditions: Sus scrofa, LLC-PK11, 48 h
In short: (§1)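 Mammalian cell cytotoxicity was measured as IC50 in Vero (monkey kidney fibroblasts), LLC-PK11 (pig kidney epithelial) and HepG2 (human hepatoma) cells. The highest concentration tested was 60 μM. Values are the mean of two independent experiments ± SD.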

HepG2 [6] = assay: Cytotoxicity against human HepG2 cells after 48 hrs by neutral red assay; format: cell-based; conditions: HepG2, 48 h; in short: as §1
[7] = Selectivity index, ratio of IC50 for african green monkey Vero cells to IC50 for chloroquine-sensitive Plasmodium falciparum D6; format: toxicity, cell-based; conditions: read-out: Ratio IC50
In short: (§2)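 SI is the IC50 for cytotoxicity to Vero cells (monkey kidney fibroblasts) divided by the antimalarial IC50 against the named P. falciparum clone. Cytotoxicity was tested up to 60 μM.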

[8] = Selectivity index, ratio of IC50 for african green monkey Vero cells to IC50 for chloroquine-resistant Plasmodium falciparum W2; format: toxicity, cell-based; conditions: read-out: Ratio IC50; in short: as §2
Vero [9] = assay: Cytotoxicity against african green monkey Vero cells up to 60 uM after 48 hrs by neutral red assay; format: cell-based; conditions: chlorocebus sabaeus; in short: as §1
Plasmodium falciparum [10] = assay: Ratio of artemesin IC50 to compound IC50 for chloroquine-sensitive Plasmodium falciparum D6; format: functional
[11] = Cytotoxicity against pig LLC-PK11 cells up to 60 uM after 48 hrs by neutral red assay; format: cell-based, Sus scrofa; conditions: llc-pk11, 48 h; in short: as §1
HepG2 [12] = assay: Cytotoxicity against human HepG2 cells up to 60 uM after 48 hrs by neutral red assay; format: cell-based; conditions: hepg2, 48 h; in short: as §1
Vero [13] = assay: Cytotoxicity against african green monkey Vero cells after 48 hrs by neutral red assay; format: cell-based; conditions: chlorocebus sabaeus; in short: as §1
Plasmodium berghei [14] = assay: Antimalarial activity against Plasmodium berghei infected in mouse assessed as suppression in parasitemia at 3.3 mg/kg, po administered QD for 3 days measured on day 5 relative to control; format: functional
In short: (§3)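 P. berghei-infected mice, 5 per group, dosed by oral gavage once daily on days 0, 1 and 2 postinfection, with a vehicle control arm. Mice were followed to day 28 postinfection for apparent toxicity, parasitemia and survival. Parasitemia suppression is expressed against mean vehicle-control parasitemia set as 100%, and cure is the number cured per 5 mice.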

Plasmodium berghei [15] = assay: Antimalarial activity against Plasmodium berghei infected in mouse assessed as suppression in parasitemia at 10 mg/kg, po administered QD for 3 days measured on day 5 relative to control; format: functional; in short: as §3
Plasmodium berghei [16] = assay: Antimalarial activity against Plasmodium berghei infected in mouse assessed as suppression in parasitemia at 30 mg/kg, po administered QD for 3 days measured on day 5 relative to control; format: functional; in short: as §3
Plasmodium berghei [17] = assay: Antimalarial activity against Plasmodium berghei infected in mouse assessed as suppression in parasitemia at 3.3 mg/kg, po administered QD for 3 days measured on day 7 relative to control; format: functional; in short: as §3
Plasmodium berghei [18] = assay: Antimalarial activity against Plasmodium berghei infected in mouse assessed as suppression in parasitemia at 10 mg/kg, po administered QD for 3 days measured on day 7 relative to control; format: functional; in short: as §3
Plasmodium berghei [19] = assay: Antimalarial activity against Plasmodium berghei infected in mouse assessed as suppression in parasitemia at 30 mg/kg, po administered QD for 3 days measured on day 7 relative to control; format: functional; in short: as §3
Mus musculus [20] = assay: Toxicity in mouse infected with Plasmodium berghei assessed as host survival at 3.3 mg/kg, po administered QD for 3 days measured on day 28; format: organism-based; set-up: dose 3.3 mg/kg, route oral; conditions: in vivo, 72 h
Mus musculus [21] = assay: Toxicity in mouse infected with Plasmodium berghei assessed as host survival at 10 mg/kg, po administered QD for 3 days measured on day 28; format: organism-based; set-up: dose 10 mg/kg, route oral; conditions: in vivo, 72 h
Mus musculus [22] = assay: Toxicity in mouse infected with Plasmodium berghei assessed as host survival at 30 mg/kg, po administered QD for 3 days measured on day 28; format: organism-based; set-up: dose 30 mg/kg, route oral; conditions: in vivo, 72 h
Plasmodium berghei [23] = assay: Antimalarial activity Plasmodium berghei infected in mouse assessed as mean survival time at 3.3 mg/kg, po administered QD for 3 days (reference value: 15.2 days); format: functional
Plasmodium berghei [24] = assay: Antimalarial activity Plasmodium berghei infected in mouse assessed as mean survival time at 10 mg/kg, po administered QD for 3 days (reference value: 15.2 days); format: functional
Plasmodium berghei [25] = assay: Antimalarial activity Plasmodium berghei infected in mouse assessed as mean survival time at 30 mg/kg, po administered QD for 3 days (reference value: 15.2 days); format: functional
Plasmodium berghei [26] = assay: Antimalarial activity Plasmodium berghei infected in mouse assessed as cure from infection at 3.3 mg/kg, po administered QD for 3 days measured on day 28; format: functional, organism-based; set-up: dose 3.3 mg/kg; in short: as §3
Plasmodium berghei [27] = assay: Antimalarial activity Plasmodium berghei infected in mouse assessed as cure from infection at 10 mg/kg, po administered QD for 3 days measured on day 28; format: functional, organism-based; set-up: dose 10 mg/kg; in short: as §3
Plasmodium berghei [28] = assay: Antimalarial activity Plasmodium berghei infected in mouse assessed as cure from infection at 30 mg/kg, po administered QD for 3 days measured on day 28; format: functional; in short: as §3

Row | Structure (SMILES) | pIC50 (Plasmodium falciparum [1]) | pIC50 (Plasmodium falciparum [2]) | Ratio IC50 (Plasmodium falciparum [4]) | pIC50 [5] | pIC50 (HepG2 [6]) | selectivity ratio [7] | selectivity ratio [8] | Activity (Vero [9]) | Activity [11] | Activity (HepG2 [12]) | pIC50 (Vero [13]) | further results
1 | Cc1cc(NCCCNc2ccnc3cc(Cl)ccc23)nc(N2CCN(C)CC2)n1 | 8.15 | 7.22 | 6 | 4.46 | 4.57 | > 8570 | > 1000 | Non-toxic |  |  |  | Ratio IC50 (Plasmodium falciparum [3]): 6; Ratio IC50 (Plasmodium falciparum [10]): 2
2 | Cc1cc(NCCCCNc2ccnc3cc(Cl)ccc23)nc(N2CCCCC2)n1 | 7.70 | 7.05 | 6 |  |  | > 3000 | > 666 | Non-toxic | Non-toxic | Non-toxic |  | 
3 | Cc1cc(NCCCCNc2ccnc3cc(Cl)ccc23)nc(N2CCN(C)CC2)n1 | 7.70 | 7.70 | 6 | 4.46 | 4.53 | > 3000 | > 3000 | Non-toxic |  |  |  | 
4 | Cc1cc(NCCCNc2ccnc3cc(Cl)ccc23)nc(N2CCOCC2)n1 | 7.70 | 7.30 | 6 | 4.45 | 4.58 | > 3000 | > 1200 | Non-toxic |  |  |  | 
5 | Cc1cc(NCCCCCCNc2ccnc3cc(Cl)ccc23)nc(N2CCOCC2)n1 | 7.52 | 6.85 |  | 4.95 | 5.19 | 503 | 107 |  |  |  | 4.82 | 
6 | COc1cccc2c1C(=O)c1c(O)c3c(c(O)c1C2=O)C[C@@](O)(C(=O)CO)C[C@@H]3O[C@H]1C[C@H](N)[C@H](O)[C@H](C)O1 [DOXORUBICIN] |  |  |  | 5.98 | 6.00 |  |  |  |  |  | 5.07 | 
7 | Cc1cc(NCCNc2ccnc3cc(Cl)ccc23)nc(N2CCN(C)CC2)n1 | 8.30 | 7.52 | 6 |  |  | > 12000 | > 2000 | Non-toxic | Non-toxic | Non-toxic |  | Ratio IC50 (Plasmodium falciparum [3]): 6; Activity (Plasmodium berghei [14]): 23.5%; Activity (Plasmodium berghei [15]): 97%; Activity (Plasmodium berghei [16]): 100%; Activity (Plasmodium berghei [17]): 35.2%; Activity (Plasmodium berghei [18]): 2%; Activity (Plasmodium berghei [19]): 100%; Activity (Mus musculus [20]): Toxic; Activity (Mus musculus [21]): Toxic; Activity (Mus musculus [22]): Non-toxic; MST (Plasmodium berghei [23]): 19.2 days; MST (Plasmodium berghei [24]): 21.4 days; MST (Plasmodium berghei [25]): 28 days; Activity (Plasmodium berghei [26]): inactive; Activity (Plasmodium berghei [27]): inactive; Activity (Plasmodium berghei [28]): 80%; Ratio IC50 (Plasmodium falciparum [10]): 2
8 | CCN1CCN(c2nc(C)cc(NCCCNc3ccnc4cc(Cl)ccc34)n2)CC1 | 8.22 | 7.22 | 6 |  |  | > 10000 | > 1000 | Non-toxic | Non-toxic | Non-toxic |  | Ratio IC50 (Plasmodium falciparum [3]): 6; Activity (Plasmodium berghei [14]): 20.1%; Activity (Plasmodium berghei [15]): 73.9%; Activity (Plasmodium berghei [16]): 100%; Activity (Plasmodium berghei [17]): 19.1%; Activity (Plasmodium berghei [18]): 27.1%; Activity (Plasmodium berghei [19]): 100%; Activity (Mus musculus [20]): Toxic; Activity (Mus musculus [21]): Toxic; Activity (Mus musculus [22]): Non-toxic; MST (Plasmodium berghei [23]): 20.2 days; MST (Plasmodium berghei [24]): 15.2 days; MST (Plasmodium berghei [25]): 27.2 days; Activity (Plasmodium berghei [26]): inactive; Activity (Plasmodium berghei [27]): inactive; Activity (Plasmodium berghei [28]): 20%; Ratio IC50 (Plasmodium falciparum [10]): 2
9 | Cc1cc(NCCCNc2ccnc3cc(Cl)ccc23)nc(N2CCCCC2)n1 | 7.70 | 6.68 |  |  |  | > 3000 | > 285 | Non-toxic | Non-toxic | Non-toxic |  | 
10 | Cc1cc(NCCCCCCNc2ccnc3cc(Cl)ccc23)nc(N2CCCCC2)n1 | 7.22 | 7.00 |  | 5.20 | 5.19 | 146 | 88 |  |  |  | 5.06 | 
11 | Cc1cc(Cl)nc(NCCNc2ccnc3cc(Cl)ccc23)n1 | 6.68 | 6.09 |  | 4.37 | 4.37 | 205 | 53.1 |  |  |  | 4.37 | 
12 | C[C@@H]1CC[C@H]2[C@@H](C)C(=O)O[C@@H]3O[C@@]4(C)CC[C@@H]1[C@]32OO4 [ARTEMISININ] |  |  |  |  |  |  |  | Non-toxic | Non-toxic | Non-toxic |  | 
13 | Cc1cc(NCCCCNc2ccnc3cc(Cl)ccc23)nc(Cl)n1 | 6.92 | 6.17 |  |  |  | > 500 | > 88 | Non-toxic | Non-toxic | Non-toxic |  | 
14 | Cc1cc(Cl)nc(NCCCCNc2ccnc3cc(Cl)ccc23)n1 | 6.77 | 6.19 |  |  | 4.33 | > 353 | > 94 | Non-toxic | Non-toxic |  |  | 
15 | CCN1CCN(c2nc(C)cc(NCCCCNc3ccnc4cc(Cl)ccc34)n2)CC1 | 7.70 | 7.70 | 6 | 4.97 | 4.81 | 1620 | 1620 |  |  |  | 4.49 | 
16 | Cc1cc(NCCCCCCNc2ccnc3cc(Cl)ccc23)nc(Cl)n1 | 6.36 | 6.27 |  | 4.80 | 5.04 | 74.3 | 60.6 |  |  |  | 4.49 | 
17 | Cc1cc(NCCCNc2ccnc3cc(Cl)ccc23)nc(Cl)n1 | 6.48 | 6.15 |  |  |  | > 184 | > 85 | Non-toxic | Non-toxic | Non-toxic |  | 
18 | Cc1cc(NCCNc2ccnc3cc(Cl)ccc23)nc(Cl)n1 | 6.80 | 6.30 |  |  |  | > 370 | > 120 | Non-toxic | Non-toxic | Non-toxic |  | 
19 | Cc1cc(NCCCCCCNc2ccnc3cc(Cl)ccc23)nc(N2CCN(C)CC2)n1 | 8.15 | 7.80 | 6 | 5.14 | 5.20 | 1480 | 650 |  |  |  | 4.98 | Ratio IC50 (Plasmodium falciparum [3]): 6; Ratio IC50 (Plasmodium falciparum [10]): 2
20 | Cc1cc(NCCNc2ccnc3cc(Cl)ccc23)nc(N2CCOCC2)n1 | 7.70 | 6.85 |  |  |  | > 3000 | > 444 | Non-toxic | Non-toxic | Non-toxic |  | 
21 | Cc1cc(Cl)nc(NCCCCCCNc2ccnc3cc(Cl)ccc23)n1 | 6.85 | 6.24 |  | 4.62 | 5.09 | 353 | 85.2 |  |  |  | 4.31 | 
22 | Cc1cc(Cl)nc(NCCCNc2ccnc3cc(Cl)ccc23)n1 | 6.62 | 5.93 |  |  |  | > 250 | > 51.3 | Non-toxic | Non-toxic | Non-toxic |  | 
